GASC1 inh = KDM4C (human) demethylase inhibition; Q9H3R0; actives 0.15% (n = 96,000); inhibition, % at 12.5 µM; GST-KDM4C 2-372, H3K9me3 peptide, LANCE TR-FRET; AID 720574;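 active = mean replicate inhibition above about 25%, with at least 55% of replicates also reaching it, limit read from the data, passing the limit was not always enough; inconclusive = only one of those two conditions met; inactive = neither condition met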
Target sequence (Q9H3R0 2-372 limits assumed): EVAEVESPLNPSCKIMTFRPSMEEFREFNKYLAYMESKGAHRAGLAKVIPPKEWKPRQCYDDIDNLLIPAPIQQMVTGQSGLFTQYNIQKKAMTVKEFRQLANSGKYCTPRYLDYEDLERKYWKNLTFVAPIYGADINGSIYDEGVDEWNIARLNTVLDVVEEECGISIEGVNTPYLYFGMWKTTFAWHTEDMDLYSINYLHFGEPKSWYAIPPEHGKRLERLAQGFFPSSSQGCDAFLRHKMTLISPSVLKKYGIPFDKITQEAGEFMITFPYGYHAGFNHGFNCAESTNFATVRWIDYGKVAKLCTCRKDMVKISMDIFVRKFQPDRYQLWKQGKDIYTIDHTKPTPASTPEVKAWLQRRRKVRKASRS
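Assay system: GST-GASC-1 enzyme fragment 2-372 | Amount: 10 nM enzyme | Medium: HEPES buffer, pH 7.5, plus ascorbate | Reagent: H3K9me3 peptide substrate, Fe(II), 2-oxoglutarate | Doses: Single-point compound screen | Incubation: 30 min demethylation and 1 h detection at room temperature | Measured by: LANCE TR-FRET, excitation 340 nm, emissions 618 and 671 nm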
T cruzi growth-1 = inhibitors of T. cruzi proliferation | actives 5.9% (n = 77,000) | inhibition, % at 8.34 µM | T. cruzi beta-gal in NIH3T3, GalScreen luminescence, 90 h;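 active = mean inhibition above about 93%, with at least 55% of replicates each passing it, limit read from the data, passing the limit was not always enough; inconclusive = only one of those two conditions holds; inactive = neither condition holds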
Pf Dd2 growth = blocks growth of Plasmodium falciparum Dd2 parasites; P. falciparum Dd2 growth, SYBR Green, 72 h; active compounds read low; activity change, % at 10 µM; actives 2.3% (n = 94,000); AID 1159554; in the data active = activity change below about -80%; inconclusive = no clear call, values can overlap the other calls
IDH1 R132H inh = IDH1 R132H (human) inhibition | actives 0.18% (n = 70,000) | IDH1 R132H reductase, diaphorase/resazurin fluorescence, 60 min | AID 624101 | O75874 | inhibition, % at 10 µM; in the data active = inhibition above about 34%; inconclusive = no clear call, values can overlap the other calls; inactive = below about 11%
T cruzi growth-2 = blocks T. cruzi growth in NIH3T3 host cells. shares compounds with T cruzi growth-1. actives 72% (n = 5,600). inhibition, % at 8.35 µM. AID 651739. T. cruzi beta-gal in NIH3T3, GalScreen luminescence, 90 h;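 active = mean replicate inhibition above about 95% and at least 55% of replicates individually reaching it, limit read from the data; inconclusive = only one of the two criteria is met; inactive = neither criterion is met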
T cruzi growth-3 = Trypanosoma cruzi proliferation inhibition; inhibition, % at 2.09 µM; shares compounds with T cruzi growth-1; T. cruzi beta-gal in NIH3T3, GalScreen luminescence, 90 h; actives 21% (n = 5,600); AID 651740;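 active = mean inhibition above about 95%, with at least 55% of replicates also reaching it, limit read from the data; inconclusive = meets just one of the two conditions; inactive = meets neither condition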
3T3 cytotox = cytotoxicity in mouse NIH/3T3 fibroblasts; NIH/3T3 viability, CellTiter-Glo ATP luminescence, 90 h; cytotoxicity (signal decrease), % at 8.35 µM; actives 14% (n = 5,600); shares compounds with T cruzi growth-1;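 active = mean signal decrease across replicates above about 35% based on untreated-well scatter, with enough replicates individually passing, limit read from the data; inconclusive = no rule stated though some were filed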
NIH3T3 tox 2 = cytotoxicity in mouse NIH/3T3 fibroblasts. NIH/3T3 viability, CellTiter-Glo ATP luminescence, 90 h. shares compounds with T cruzi growth-1. AID 651744. inhibition, % at 24.9 µM. actives 56% (n = 5,600);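 active = mean loss of cell viability signal at or above a set limit, and enough replicates individually reaching it; inconclusive = meets only the mean limit or only the replicate share; inactive = meets neither condition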
Hits are given with their value; n = inactive; u = inconclusive; x = not tested or not shown; ! = not confirmed by another sample. This is a sample that favours compounds with a hit; in the whole collection about 5.8% have one here.

SMILES	GASC1 inh	T cruzi growth-1	Pf Dd2 growth	IDH1 R132H inh	T cruzi growth-2	T cruzi growth-3	3T3 cytotox	NIH3T3 tox 2
C[C@@H]1CN([C@H](C)CO)S(=O)(=O)c2ccc(C#Cc3ccc(F)cc3)cc2O[C@H]1CN(C)C(=O)NC1CCCC1	n	n	n	n	x	x	x	x
C[C@@H]1CN([C@H](C)CO)C(=O)c2cccc(NC(=O)Nc3ccc4c(c3)OCO4)c2O[C@H]1CN(C)Cc1ccc(C(=O)Nc2ccccc2N)cc1	n	112.1	-86.4	x	102.3	n	n	71.4
OC[C@H]1[C@@H](c2ccc(C#Cc3ccccc3F)cc2)[C@@H]2CN(CC3CCOCC3)CCCCN12	n	n	n	x	x	x	x	x
C[C@H]1CN([C@@H](C)CO)S(=O)(=O)c2ccc(/C=C/c3ccccc3)cc2O[C@@H]1CN(C)C(=O)Nc1ccc(F)cc1	n	127.0	n	n	101.0	n	n	59.6
COC(=O)c1cc(OC)c(OC)cc1NC(=O)C(C)Oc1ccc(C(C)(C)C)cc1 (stereo not given)	x	x	x	n	x	x	x	x
O=C(Nc1ccc(Cl)cc1)N[C@H]1CC[C@@H](CCNC(=O)c2ccccc2F)O[C@@H]1CO	n	142	n	n	n	n	n	n
O=C([C@H]1[C@H](CO)[C@H]2Cn3c(ccc(-c4cccc(F)c4)c3=O)[C@H]2N1Cc1cocn1)N1CCCCC1	n	u	n	x	n	n	n	24.1
C[C@H](CO)N1C[C@H](C)[C@@H](CN(C)C(=O)Cc2ccncc2)Oc2cc(C3=CCCC3)ccc2S1(=O)=O	n	96.0	n	n	n	n	n	n
COc1ccc2c3c(n(C)c2c1)[C@@H](CO)NCC31CCN(Cc2ccc(Cl)cc2)CC1	x	x	n	x	x	x	x	x
CN(C)c1ccc(/C=N/NC(=O)CCCCCCC(=O)Nc2ccccc2O)cc1	x	x	x	n	x	x	x	x
Cc1ccccc1-c1ccc([C@@H]2[C@H](CO)N3CCCCN(C(=O)Nc4ccc(F)cc4)C[C@@H]23)cc1	n	103	n	x	n	107	117	103
COc1ccccc1C#Cc1ccc([C@H]2[C@@H](CO)N3CCCCN(C(=O)C4CC4)C[C@H]23)cc1	x	107.8	n	x	105.5	103.1	n	104.6
COCC(=O)N1CCCCN2[C@@H](CO)[C@H](c3ccc(C#Cc4ccccc4)cc3)[C@@H]2C1	n	97.2	n	x	u	n	n	62.1
COC(CN1C(=O)C2C3C=CC(C3)C2C1=O)OC (stereo not given)	x	x	x	n	x	x	x	x
C[C@H](CO)N1C[C@H](C)[C@@H](CN(C)S(=O)(=O)c2ccc(F)cc2)OCCCC[C@H](C)Oc2ccc(NC(=O)Nc3ccc4c(c3)OCO4)cc2C1=O	n	100	n	n	110	n	n	n
O=C(CC1(O)C(=O)N(Cc2ccc(Cl)cc2)c2ccc(Cl)cc21)c1ccc2c(c1)OCCO2 (stereo not given)	x	x	x	n	x	x	x	x
COc1ccc(CN(C)C[C@H]2OCCCC[C@@H](C)Oc3ccc(NC(=O)Nc4ccc(OC)cc4)cc3C(=O)N([C@@H](C)CO)C[C@H]2C)cc1	n	104.5	n	n	103.3	n	n	105.7
Cc1noc(C)c1S(=O)(=O)N(C)C[C@H]1OCCCC[C@@H](C)Oc2ccc(NC(=O)Nc3ccc(C(F)(F)F)cc3)cc2C(=O)N([C@@H](C)CO)C[C@@H]1C	n	99.5	-94.2	n	105.8	116.3	n	34.6
COC(=O)c1sc(NC(=S)Nc2ccc(Cl)cn2)c(C(=O)OC)c1C	x	x	x	n	x	x	x	x
Cn1c(SCC(=O)Nc2ccc(Oc3ccccc3)cc2)nnc1-c1ccccc1Cl	x	x	x	n	x	x	x	x
[N-]=[N+]=NCC(=O)N1CCC2(CC1)C(=O)NCN2c1ccccc1	x	x	x	n	x	x	x	x
COCC#Cc1ccc2c(c1)O[C@@H](CN(C)CC1CCCC1)[C@H](C)CN([C@@H](C)CO)S2(=O)=O	n	106	u	n	96	n	n	104
C[C@@H]1CN([C@H](C)CO)C(=O)c2cc(NC(=O)Nc3cccc4ccccc34)ccc2O[C@@H](C)CCCCO[C@@H]1CN(C)C(=O)c1ccccc1	n	n	n	x	x	x	x	x
O=C(COc1ccccc1Cl)Nc1cccc(Oc2ccc3c(c2)C(=O)NC3=O)c1	x	x	x	n	x	x	x	x
O=C(Nc1cc(F)ccc1F)N1CCCCN2[C@@H](CO)[C@H](c3ccc(-c4cccnc4)cc3)[C@@H]2C1	n	u	n	x	97	n	n	n
SMILES	GASC1 inh	T cruzi growth-1	Pf Dd2 growth	IDH1 R132H inh	T cruzi growth-2	T cruzi growth-3	3T3 cytotox	NIH3T3 tox 2
C/C=C1\[C@H](O[C@@H]2O[C@H](CO)[C@@H](O)[C@H](O)[C@H]2O)OC=C(C(=O)O)[C@H]1CC(=O)OCCc1ccc(O)cc1	x	x	x	n	x	x	x	x
C[C@@H]1CN([C@@H](C)CO)C(=O)c2cccc(NC(=O)Nc3ccc4c(c3)OCO4)c2O[C@@H]1CN(C)Cc1ccc(Oc2ccccc2)cc1	n	n	n	x	x	x	x	x
COc1ccccc1-c1cnc2c(c1)C(=O)N([C@H](C)CO)C[C@H](C)[C@@H](CN(C)Cc1cccc(F)c1)O2	n	u	n	n	102	n	n	42
C[C@@H]1CCCCO[C@@H](CN(C)C(=O)Nc2cccc3ccccc23)[C@H](C)CN([C@H](C)CO)C(=O)c2cc(NS(=O)(=O)c3cccs3)ccc2O1	n	104.7	n	x	104.5	105.5	n	n
CC(C)NC(=O)N(C)C[C@H]1OCCCC[C@@H](C)Oc2ccc(NC(=O)C3CCCCC3)cc2C(=O)N([C@H](C)CO)C[C@@H]1C	n	98.7!	n	x	n	n	n	n
CN1C(=O)c2cc(NC(=O)c3cccc(Cl)c3)ccc2OC[C@H]2O[C@@H](CC(=O)NC3CCCCC3)CC[C@@H]21	n	x	n	x	x	x	x	x
CO[C@H]1CN(C)C(=O)c2cc(NC(=O)c3ccccc3F)ccc2OC[C@H](C)N(C(=O)c2ccccc2F)C[C@@H]1C	n	n	n	n	x	x	x	x
CC(C)CC#Cc1ccc2c(c1)O[C@@H](CN(C)Cc1cccnc1)[C@H](C)CN([C@@H](C)CO)S2(=O)=O	n	n	x	n	x	x	x	x
COc1ccccc1S(=O)(=O)N(C)C[C@@H]1Oc2cc(C#CCC(C)C)ccc2S(=O)(=O)N([C@H](C)CO)C[C@H]1C	n	103	-83	n	n	115	44	105
CC(=O)N1CCCCN2[C@H](C1)[C@H](c1ccc(-c3ccc(F)cc3)cc1)[C@@H]2CO	n	n	n	x	x	x	x	x
C[C@H](CO)N1C[C@H](C)[C@@H](CN(C)C(=O)Cc2ccncc2)Oc2cc(C#CC3CC3)ccc2S1(=O)=O	n	97	n	u	102	n	n	n
